Published values of several laboratories.
Each line is one published result; the experiments were not run side by side.
F2 trypsin-like site: Prothrombin, trypsin-like site (F2, Bos taurus, UniProt P00735)
CYP51: Sterol 14-alpha demethylase (CYP51, Trypanosoma cruzi, UniProt Q7Z1V1)
MTNR1A: Melatonin receptor type 1A (MTNR1A, Homo sapiens, UniProt P48039)
FLT3: Receptor-type tyrosine-protein kinase FLT3 (FLT3, Homo sapiens, UniProt P36888)
Tmem97: Sigma intracellular receptor 2 (Tmem97, Rattus norvegicus, UniProt Q5U3Y7)
HTR2C: 5-hydroxytryptamine receptor 2C (HTR2C, Homo sapiens, UniProt P28335)

With `COc1ccc2c(Oc3ccc4c(C(=O)Nc5ccccc5N)cccc4c3)ccnc2c1` the IC50 was over 0.5 µM (Mitogen-activated protein kinase 11 (MAPK11, Homo sapiens, UniProt Q15759); enzyme activity, inhibitor).
The Kd of `Cc1cc2nc3c(=O)[nH]c(=O)nc-3n(C[C@H](O)[C@H](O)[C@H](O)COP(=O)(O)OP(=O)(O)OC[C@H]3O[C@@H](n4cnc5c(N)ncnc54)[C@H](O)[C@@H]3O)c2cc1C` is reported as 0.031 µM (BMP-2-inducible protein kinase (BMP2K, Homo sapiens, UniProt Q9NSY1); binding; lysate).
With `CC(C)(C)[C@H](NC(=O)[C@H](CCCNC(=N)N)NC(=O)Cc1ccc(CN)cc1)C(=O)N[C@@H](CCONC(=N)N)C(=O)NCc1ccc(C(=N)N)cc1` the Ki was 13 µM (F2 trypsin-like site; enzyme activity, inhibitor; pH 8).
With `CC(C)c1ccc(NC(=O)O[C@@H](Cn2ccnc2)c2ccc(F)cc2)cc1` the Kd was 0.083 µM (CYP51; binding).
`CCCN1CCN(c2ccc(-c3cncc(Cl)c3N3CCC4(CCNC4=O)CC3)cc2)CC1` has a Kd of 18.4 µM (Myotonin-protein kinase (DMPK, Homo sapiens, UniProt Q09013); cell-free assay; lysate).
`COc1cccc2c1CCN(C(=O)c1c[nH]nc1-c1ccc(Cl)s1)C2` gave an EC50 of 0.0763 µM (MTNR1A; cAMP, agonist, luciferase).
`c1cc(Nc2nccc(NC3CCCCC3)n2)cc(-c2cc[nH]n2)c1` gave an IC50 of 0.096 µM (FLT3; enzyme activity, inhibitor).
`Cn1cc(C[C@@H](N)C(=O)O)c2ccccc21` has a Ki of 810 µM (Dihydrofolate reductase (DHFR, Homo sapiens, UniProt P00374); enzyme activity, inhibitor; pH 7).
The IC50 of `COC(=O)c1cccc(-c2cccc(Nc3nccc(NC4CCCCC4)n3)c2)c1` is reported as 13.3 µM (FLT3; enzyme activity, inhibitor).
With `CCc1nnc(SCc2cc(C(=O)OC)cs2)[nH]1` the EC50 was 0.0178 µM (MTNR1A; cAMP, agonist, luciferase).
With `O=C(NCCCn1ccnc1)O[C@H](Cn1ccnc1)c1ccc(F)cc1` the Kd was 0.6 µM (CYP51; binding).
For `COc1cccc2c1CCN(C(=O)c1cncn1C)C2`, the EC50 was 0.0227 µM (MTNR1A; cAMP, agonist, luciferase).
`CC(C)(C)[C@H](NC(=O)[C@H](CCCNC(=N)N)NC(=O)Cc1ccc(CNC(=N)N)cc1)C(=O)N[C@@H](CCCNC(=N)N)C(=O)NCc1ccc(C(=N)N)cc1` has a Ki of 20 µM (F2 trypsin-like site; enzyme activity, inhibitor; pH 8).
With `CC(C)(C)Nc1ccnc(Nc2cccc(-c3cccnc3)c2)n1` the IC50 was 0.013 µM (FLT3; enzyme activity, inhibitor).
`CCc1ccc2scc(CCNC(C)=O)c2c1` gave an EC50 of 0.0398 µM (MTNR1A; cAMP, agonist, TR-FRET).
For `CC(C)(C)[C@H](NC(=O)[C@H](CCCNC(=N)N)NC(=O)Cc1ccc(CNC(=N)N)cc1)C(=O)N[C@@H](CCONC(=N)N)C(=O)NCc1ccc(C(=N)N)cc1`, the Ki was 9.6 µM (F2 trypsin-like site; enzyme activity, inhibitor; pH 8).
`COc1ccc2c(ccn2CCCCN2Cc3cc(OC)c(OC)cc3C2)c1` has a Ki of 0.00891 µM (Tmem97; ligand displacement, radioligand; cell membranes).
`c1cc(Nc2nccc(NC3CCCCC3)n2)cc(C2CC2)c1` gave an IC50 of 2.59 µM (FLT3; enzyme activity, inhibitor).
With `COc1ccc2ccn(CCCCN3CCc4cc(OC)c(OC)cc4C3)c2c1` the Ki was 0.00868 µM (Tmem97; ligand displacement, radioligand; cell membranes).
For `CN(Cc1ccsc1)c1ccnc(Cl)c1`, the EC50 was 2.66 µM (MTNR1A; cAMP, agonist, luciferase).
`c1ccc(N2CCCC(Nc3nccc(NC4CCCCC4)n3)C2)cc1` (stereo not drawn) has an IC50 of 3.26 µM (FLT3; enzyme activity, inhibitor).
With `OC[C@@]12C[C@@H]1[C@@H](n1cnc3c(N[C@H](C4CCC4)C4CC4)nc(I)nc31)[C@H](O)[C@@H]2O` the Kb was 0.288 µM (HTR2C; calcium signal, antagonist).
The EC50 of `CCC(=O)NC1Cc2ccccc2C(c2ccccc2)C1` (stereo not drawn) is reported as 0.759 µM (MTNR1A; β-arrestin recruitment, agonist).
`O=C(O[C@@H](Cn1ccnc1)c1ccccc1)c1ccc(-c2ccccc2)cc1` has a Kd of 0.087 µM (CYP51; binding).
`Cc1cc(Nc2cc3ncccc3c(N[C@@H]3C[C@H]4CC[C@@H](C3)N4CCC#N)n2)n[nH]1` has a Kd of 2 µM (Ephrin type-B receptor 6 (EPHB6, Homo sapiens, UniProt O15197); binding, competition with immobilised ligand).
`CC(C)Nc1ccnc(Nc2cccc(C(C)(C)C)c2)n1` has an IC50 of 17.2 µM (FLT3; enzyme activity, inhibitor).
For `O=C(NCCN1CCCCC1)c1cc(Br)ccc1OCCF`, the Ki was 0.0102 µM (Tmem97; ligand displacement, radioligand; cell membranes).
`CCCCN1CCN(C2CCCCC2)CC1` gave a Ki of 0.0652 µM (Tmem97; ligand displacement, radioligand; cell membranes).
`COc1ccc2[nH]cc(CCNC(C)=O)c2c1I` has an EC50 of 0.112 µM (MTNR1A; GTPγS binding, agonist, radiometric; cell membranes).
With `Clc1ccc(CNc2cccc(-c3nnc[nH]3)c2)cc1Cl` the EC50 was 0.229 µM (MTNR1A; cAMP, agonist, luciferase).
For `c1cncc(C2CCCC(Nc3nccc(NC4CCCCC4)n3)C2)c1` (stereo not drawn), the IC50 was over 23 µM (FLT3; enzyme activity, inhibitor).
`COC(=O)c1nccc(N(C)CC2CCCCC2O)n1` (stereo not drawn) has an EC50 of 1.86 µM (MTNR1A; cAMP, agonist, luciferase).
For `O=C(Nc1ccc(Sc2ccc([N+](=O)[O-])cc2)cc1)O[C@@H](Cn1ccnc1)c1ccc(Cl)cc1`, the Kd was 0.715 µM (CYP51; binding).
For `COc1ccc2ncn(CCNC(C)=O)c2c1`, the EC50 was 0.871 µM (MTNR1A; β-arrestin recruitment, agonist).
For `CC(C)c1nc2cc(OCCCCN3CCN(c4cccc5c4OCCO5)CC3)ccc2s1`, the Ki was 0.092 µM (HTR2C; cell-free assay, radioligand).
`COC(=O)[C@H](C)Nc1ccnc(Nc2cccc(-c3cccnc3)c2)n1` has an IC50 of over 22 µM (FLT3; enzyme activity, inhibitor).
`Cc1ccc(C(=O)Nc2ccc(Oc3cc4cnn(C)c4cc3-c3cn[nH]c3)c(F)c2)c(=O)n1-c1ccc(F)cc1` gave an IC50 of 0.031 µM (FLT3; enzyme activity, inhibitor, radiometric).
The EC50 of `COc1ccc(CNc2cccnc2)cc1Br` is reported as 0.049 µM (MTNR1A; cAMP, agonist, luciferase).
`Nc1nc(NCc2ccc(Oc3ccccc3)cc2)nc(-c2c(F)cccc2CO)n1` gave a Ki of 5.9 µM (MTNR1A; cell-free assay, radioligand).
`COCC(CNC(C)=O)c1cccc2ccc(OC)cc12` (stereo not drawn) has an EC50 of 0.00309 µM (MTNR1A; β-arrestin recruitment, agonist).
For `O=C(O)CNC(=O)C(=O)O`, the Kd was 10000 µM (Glutamate dehydrogenase 1, mitochondrial (GLUD1, Bos taurus, UniProt P00366); binding, NMR).
For `COc1cc2c(CCNC(C)=O)c[nH]c2cc1I`, the EC50 was 0.00525 µM (MTNR1A; β-arrestin recruitment, agonist).
`Cc1cnc(-c2ccc(-c3ccc(NC(=O)Nc4c(F)cc(F)cc4F)cc3F)c3c2C(=O)NC3)[nH]1` gave a Kd of 0.0011 µM (Aurora kinase C (AURKC, Homo sapiens, UniProt Q9UQB9); binding, competition with immobilised ligand).
`Fc1ccc(CNc2cccc(-c3nnc[nH]3)c2)c(F)c1` gave an EC50 of 0.245 µM (MTNR1A; cAMP, agonist, luciferase).
`O=C(NCCc1cccc2ccccc12)C1CCC1` has an EC50 of 1.66 µM (MTNR1A; cAMP, agonist, TR-FRET).
